Experimental data taken from ChEMBL document CHEMBL1629475, “Synthesis of new chalcone derivatives containing a rhodanine-3-acetic acid moiety with potential anti-bacterial activity” (2010).
≈ marks a conversion by molar mass, not a printed value. Calls of active or inactive are those of the source. The rule behind the calls is not given here.

Test system: Streptococcus mutans
Assay: Antibacterial activity against Streptococcus mutans KCTC 3289 after 20 hrs by twofold serial dilution technique
Format: functional
Conditions: KCTC 3289, 20 h
Outline: (§1)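 Inoculum was 10⁵ CFU/mL, and MIC was read after incubation at 37 °C for 20 h. Oxacillin and norfloxacin were the positive controls.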

| SMILES | MIC [µg/mL] |
| --- | --- |
| O=C(O)CN1C(=O)/C(=C\c2ccc(/C=C/C(=O)c3ccc([N+](=O)[O-])cc3)cc2)SC1=S | 8 (≈ 17.6 µM) |
| O=C(O)CN1C(=O)/C(=C\c2ccc(/C=C/C(=O)c3ccc(Br)cc3)cc2)SC1=S | 4 (≈ 8.19 µM) |
| O=C(O)CN1C(=O)/C(=C\c2ccc(/C=C/C(=O)c3cccc(Br)c3)cc2)SC1=S | 8 (≈ 16.4 µM) |
| O=C(O)CN1C(=O)/C(=C\c2ccc(/C=C/C(=O)c3cccc(F)c3)cc2)SC1=S | 64 (≈ 150 µM) |
| COc1cccc(C(=O)/C=C/c2ccc(/C=C3/SC(=S)N(CC(=O)O)C3=O)cc2)c1 | 8 (≈ 18.2 µM) |
| Cc1ccc(C(=O)/C=C/c2ccc(/C=C3/SC(=S)N(CC(=O)O)C3=O)cc2)c(C)c1 | 8 (≈ 18.3 µM) |

Test system: Escherichia coli
Assay: Antibacterial activity against Escherichia coli 1356 after 20 hrs by twofold serial dilution technique
Format: functional
Conditions: Escherichia coli, 1356, 20 h
Outline: (§2)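 Inoculum was 10⁵ CFU/mL. MIC was read after 20 h at 37 °C. The MRSA and QRSA strains were multidrug-resistant clinical isolates. Oxacillin and norfloxacin served as positive controls.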

| SMILES | MIC [µg/mL] |
| --- | --- |
| O=C(O)CN1C(=O)/C(=C\c2ccc(/C=C/C(=O)c3ccc([N+](=O)[O-])cc3)cc2)SC1=S | > 64 |
| O=C(O)CN1C(=O)/C(=C\c2ccc(/C=C/C(=O)c3ccc(Br)cc3)cc2)SC1=S | > 64 |
| O=C(O)CN1C(=O)/C(=C\c2ccc(/C=C/C(=O)c3cccc(Br)c3)cc2)SC1=S | > 64 |
| O=C(O)CN1C(=O)/C(=C\c2ccc(/C=C/C(=O)c3cccc(F)c3)cc2)SC1=S | > 64 |
| COc1cccc(C(=O)/C=C/c2ccc(/C=C3/SC(=S)N(CC(=O)O)C3=O)cc2)c1 | > 64 |
| Cc1ccc(C(=O)/C=C/c2ccc(/C=C3/SC(=S)N(CC(=O)O)C3=O)cc2)c(C)c1 | > 64 |

Test system: Escherichia coli
Assay: Antibacterial activity against Escherichia coli 1924 at 64 ug/ml
Format: functional, organism-based
Conditions: not given

| SMILES | Activity |
| --- | --- |
| O=C(O)CN1C(=O)/C(=C\c2ccc(/C=C/C(=O)c3ccc([N+](=O)[O-])cc3)cc2)SC1=S | inactive |
| O=C(O)CN1C(=O)/C(=C\c2ccc(/C=C/C(=O)c3ccc(Br)cc3)cc2)SC1=S | inactive |
| O=C(O)CN1C(=O)/C(=C\c2ccc(/C=C/C(=O)c3cccc(Br)c3)cc2)SC1=S | inactive |
| O=C(O)CN1C(=O)/C(=C\c2ccc(/C=C/C(=O)c3cccc(F)c3)cc2)SC1=S | inactive |
| COc1cccc(C(=O)/C=C/c2ccc(/C=C3/SC(=S)N(CC(=O)O)C3=O)cc2)c1 | inactive |
| Cc1ccc(C(=O)/C=C/c2ccc(/C=C3/SC(=S)N(CC(=O)O)C3=O)cc2)c(C)c1 | inactive |

Test system: Staphylococcus aureus
Assay: Antibacterial activity against Staphylococcus aureus RN 4220 after 20 hrs by twofold serial dilution technique
Format: functional
Conditions: RN 4220, 20 h
Outline: as §2

| SMILES | MIC [µg/mL] |
| --- | --- |
| O=C(O)CN1C(=O)/C(=C\c2ccc(/C=C/C(=O)c3ccc([N+](=O)[O-])cc3)cc2)SC1=S | 4 (≈ 8.8 µM) |
| O=C(O)CN1C(=O)/C(=C\c2ccc(/C=C/C(=O)c3ccc(Br)cc3)cc2)SC1=S | 4 (≈ 8.19 µM) |
| O=C(O)CN1C(=O)/C(=C\c2ccc(/C=C/C(=O)c3cccc(Br)c3)cc2)SC1=S | 8 (≈ 16.4 µM) |
| O=C(O)CN1C(=O)/C(=C\c2ccc(/C=C/C(=O)c3cccc(F)c3)cc2)SC1=S | 64 (≈ 150 µM) |
| COc1cccc(C(=O)/C=C/c2ccc(/C=C3/SC(=S)N(CC(=O)O)C3=O)cc2)c1 | 8 (≈ 18.2 µM) |
| Cc1ccc(C(=O)/C=C/c2ccc(/C=C3/SC(=S)N(CC(=O)O)C3=O)cc2)c(C)c1 | 4 (≈ 9.14 µM) |

Test system: Staphylococcus aureus
Assay: Antibacterial activity against Staphylococcus aureus KCTC 209 after 20 hrs by twofold serial dilution technique
Format: functional
Conditions: KCTC 209, 20 h
Outline: as §2

| SMILES | MIC [µg/mL] |
| --- | --- |
| O=C(O)CN1C(=O)/C(=C\c2ccc(/C=C/C(=O)c3ccc([N+](=O)[O-])cc3)cc2)SC1=S | 4 (≈ 8.8 µM) |
| O=C(O)CN1C(=O)/C(=C\c2ccc(/C=C/C(=O)c3ccc(Br)cc3)cc2)SC1=S | 4 (≈ 8.19 µM) |
| O=C(O)CN1C(=O)/C(=C\c2ccc(/C=C/C(=O)c3cccc(Br)c3)cc2)SC1=S | 8 (≈ 16.4 µM) |
| O=C(O)CN1C(=O)/C(=C\c2ccc(/C=C/C(=O)c3cccc(F)c3)cc2)SC1=S | 64 (≈ 150 µM) |
| COc1cccc(C(=O)/C=C/c2ccc(/C=C3/SC(=S)N(CC(=O)O)C3=O)cc2)c1 | 8 (≈ 18.2 µM) |
| Cc1ccc(C(=O)/C=C/c2ccc(/C=C3/SC(=S)N(CC(=O)O)C3=O)cc2)c(C)c1 | 4 (≈ 9.14 µM) |

Test system: Streptococcus mutans
Assay: Antibacterial activity against Streptococcus mutans KCTC 3065 after 20 hrs by twofold serial dilution technique
Format: functional
Conditions: KCTC 3065, 20 h
Outline: as §1

| SMILES | MIC [µg/mL] |
| --- | --- |
| O=C(O)CN1C(=O)/C(=C\c2ccc(/C=C/C(=O)c3ccc([N+](=O)[O-])cc3)cc2)SC1=S | 8 (≈ 17.6 µM) |
| O=C(O)CN1C(=O)/C(=C\c2ccc(/C=C/C(=O)c3ccc(Br)cc3)cc2)SC1=S | 4 (≈ 8.19 µM) |
| O=C(O)CN1C(=O)/C(=C\c2ccc(/C=C/C(=O)c3cccc(Br)c3)cc2)SC1=S | 8 (≈ 16.4 µM) |
| O=C(O)CN1C(=O)/C(=C\c2ccc(/C=C/C(=O)c3cccc(F)c3)cc2)SC1=S | 64 (≈ 150 µM) |
| COc1cccc(C(=O)/C=C/c2ccc(/C=C3/SC(=S)N(CC(=O)O)C3=O)cc2)c1 | 8 (≈ 18.2 µM) |
| Cc1ccc(C(=O)/C=C/c2ccc(/C=C3/SC(=S)N(CC(=O)O)C3=O)cc2)c(C)c1 | 4 (≈ 9.14 µM) |

Test system: Escherichia coli
Assay: Antibacterial activity against Escherichia coli 1924 after 20 hrs by twofold serial dilution technique
Format: functional
Conditions: Escherichia coli, 1924, 20 h
Outline: as §2

| SMILES | MIC [µg/mL] |
| --- | --- |
| O=C(O)CN1C(=O)/C(=C\c2ccc(/C=C/C(=O)c3ccc([N+](=O)[O-])cc3)cc2)SC1=S | > 64 |
| O=C(O)CN1C(=O)/C(=C\c2ccc(/C=C/C(=O)c3ccc(Br)cc3)cc2)SC1=S | > 64 |
| O=C(O)CN1C(=O)/C(=C\c2ccc(/C=C/C(=O)c3cccc(Br)c3)cc2)SC1=S | > 64 |
| O=C(O)CN1C(=O)/C(=C\c2ccc(/C=C/C(=O)c3cccc(F)c3)cc2)SC1=S | > 64 |
| COc1cccc(C(=O)/C=C/c2ccc(/C=C3/SC(=S)N(CC(=O)O)C3=O)cc2)c1 | > 64 |
| Cc1ccc(C(=O)/C=C/c2ccc(/C=C3/SC(=S)N(CC(=O)O)C3=O)cc2)c(C)c1 | > 64 |

Test system: Escherichia coli
Assay: Antibacterial activity against Escherichia coli 1356 at 64 ug/ml
Format: functional, organism-based
Conditions: not given

| SMILES | Activity |
| --- | --- |
| O=C(O)CN1C(=O)/C(=C\c2ccc(/C=C/C(=O)c3ccc([N+](=O)[O-])cc3)cc2)SC1=S | inactive |
| O=C(O)CN1C(=O)/C(=C\c2ccc(/C=C/C(=O)c3ccc(Br)cc3)cc2)SC1=S | inactive |
| O=C(O)CN1C(=O)/C(=C\c2ccc(/C=C/C(=O)c3cccc(Br)c3)cc2)SC1=S | inactive |
| O=C(O)CN1C(=O)/C(=C\c2ccc(/C=C/C(=O)c3cccc(F)c3)cc2)SC1=S | inactive |
| COc1cccc(C(=O)/C=C/c2ccc(/C=C3/SC(=S)N(CC(=O)O)C3=O)cc2)c1 | inactive |
| Cc1ccc(C(=O)/C=C/c2ccc(/C=C3/SC(=S)N(CC(=O)O)C3=O)cc2)c(C)c1 | inactive |

Test system: Staphylococcus aureus
Assay: Antibacterial activity against Staphylococcus aureus MRSA CCARM 3506 after 20 hrs by twofold serial dilution technique
Format: functional
Conditions: MRSA CCARM 3506, 20 h
Outline: as §2

| SMILES | MIC [µg/mL] |
| --- | --- |
| O=C(O)CN1C(=O)/C(=C\c2ccc(/C=C/C(=O)c3ccc([N+](=O)[O-])cc3)cc2)SC1=S | 4 (≈ 8.8 µM) |
| O=C(O)CN1C(=O)/C(=C\c2ccc(/C=C/C(=O)c3ccc(Br)cc3)cc2)SC1=S | 4 (≈ 8.19 µM) |
| O=C(O)CN1C(=O)/C(=C\c2ccc(/C=C/C(=O)c3cccc(Br)c3)cc2)SC1=S | 8 (≈ 16.4 µM) |
| COc1cccc(C(=O)/C=C/c2ccc(/C=C3/SC(=S)N(CC(=O)O)C3=O)cc2)c1 | 8 (≈ 18.2 µM) |
| Cc1ccc(C(=O)/C=C/c2ccc(/C=C3/SC(=S)N(CC(=O)O)C3=O)cc2)c(C)c1 | 4 (≈ 9.14 µM) |

Test system: Staphylococcus aureus
Assay: Antibacterial activity against Staphylococcus aureus QRSA CCARM 3519 after 20 hrs by twofold serial dilution technique
Format: functional
Conditions: QRSA CCARM 3519, 20 h
Outline: as §2

| SMILES | MIC [µg/mL] |
| --- | --- |
| O=C(O)CN1C(=O)/C(=C\c2ccc(/C=C/C(=O)c3ccc([N+](=O)[O-])cc3)cc2)SC1=S | 4 (≈ 8.8 µM) |
| O=C(O)CN1C(=O)/C(=C\c2ccc(/C=C/C(=O)c3ccc(Br)cc3)cc2)SC1=S | 4 (≈ 8.19 µM) |
| O=C(O)CN1C(=O)/C(=C\c2ccc(/C=C/C(=O)c3cccc(Br)c3)cc2)SC1=S | 8 (≈ 16.4 µM) |
| COc1cccc(C(=O)/C=C/c2ccc(/C=C3/SC(=S)N(CC(=O)O)C3=O)cc2)c1 | 8 (≈ 18.2 µM) |
| Cc1ccc(C(=O)/C=C/c2ccc(/C=C3/SC(=S)N(CC(=O)O)C3=O)cc2)c(C)c1 | 4 (≈ 9.14 µM) |

Test system: Staphylococcus aureus
Assay: Antibacterial activity against Staphylococcus aureus QRSA CCARM 3505 after 20 hrs by twofold serial dilution technique
Format: functional
Conditions: QRSA CCARM 3505, 20 h
Outline: as §2

| SMILES | MIC [µg/mL] |
| --- | --- |
| O=C(O)CN1C(=O)/C(=C\c2ccc(/C=C/C(=O)c3ccc([N+](=O)[O-])cc3)cc2)SC1=S | 4 (≈ 8.8 µM) |
| O=C(O)CN1C(=O)/C(=C\c2ccc(/C=C/C(=O)c3ccc(Br)cc3)cc2)SC1=S | 4 (≈ 8.19 µM) |
| O=C(O)CN1C(=O)/C(=C\c2ccc(/C=C/C(=O)c3cccc(Br)c3)cc2)SC1=S | 8 (≈ 16.4 µM) |
| COc1cccc(C(=O)/C=C/c2ccc(/C=C3/SC(=S)N(CC(=O)O)C3=O)cc2)c1 | 8 (≈ 18.2 µM) |
| Cc1ccc(C(=O)/C=C/c2ccc(/C=C3/SC(=S)N(CC(=O)O)C3=O)cc2)c(C)c1 | 4 (≈ 9.14 µM) |

Test system: Staphylococcus aureus
Assay: Antibacterial activity against Staphylococcus aureus KCTC 503 after 20 hrs by twofold serial dilution technique
Format: functional
Conditions: KCTC 503, 20 h
Outline: as §2

| SMILES | MIC [µg/mL] |
| --- | --- |
| O=C(O)CN1C(=O)/C(=C\c2ccc(/C=C/C(=O)c3ccc([N+](=O)[O-])cc3)cc2)SC1=S | 4 (≈ 8.8 µM) |
| O=C(O)CN1C(=O)/C(=C\c2ccc(/C=C/C(=O)c3ccc(Br)cc3)cc2)SC1=S | 4 (≈ 8.19 µM) |
| O=C(O)CN1C(=O)/C(=C\c2ccc(/C=C/C(=O)c3cccc(Br)c3)cc2)SC1=S | 8 (≈ 16.4 µM) |
| O=C(O)CN1C(=O)/C(=C\c2ccc(/C=C/C(=O)c3cccc(F)c3)cc2)SC1=S | 64 (≈ 150 µM) |
| COc1cccc(C(=O)/C=C/c2ccc(/C=C3/SC(=S)N(CC(=O)O)C3=O)cc2)c1 | 8 (≈ 18.2 µM) |
| Cc1ccc(C(=O)/C=C/c2ccc(/C=C3/SC(=S)N(CC(=O)O)C3=O)cc2)c(C)c1 | 4 (≈ 9.14 µM) |

Test system: Staphylococcus aureus
Assay: Antibacterial activity against Staphylococcus aureus MRSA CCARM 3167 after 20 hrs by twofold serial dilution technique
Format: functional
Conditions: MRSA CCARM 3167, 20 h
Outline: as §2

| SMILES | MIC [µg/mL] |
| --- | --- |
| O=C(O)CN1C(=O)/C(=C\c2ccc(/C=C/C(=O)c3ccc([N+](=O)[O-])cc3)cc2)SC1=S | 4 (≈ 8.8 µM) |
| O=C(O)CN1C(=O)/C(=C\c2ccc(/C=C/C(=O)c3ccc(Br)cc3)cc2)SC1=S | 4 (≈ 8.19 µM) |
| O=C(O)CN1C(=O)/C(=C\c2ccc(/C=C/C(=O)c3cccc(Br)c3)cc2)SC1=S | 8 (≈ 16.4 µM) |
| COc1cccc(C(=O)/C=C/c2ccc(/C=C3/SC(=S)N(CC(=O)O)C3=O)cc2)c1 | 8 (≈ 18.2 µM) |
| Cc1ccc(C(=O)/C=C/c2ccc(/C=C3/SC(=S)N(CC(=O)O)C3=O)cc2)c(C)c1 | 4 (≈ 9.14 µM) |
